These results are taken from ChEMBL document CHEMBL1687915, “Synthesis and biological evaluation of analogues of AKT (protein kinase B) inhibitor-IV” (J Med Chem, 2011).

Activity calls are given as the source filed them. The rule behind the calls is not given here.

One experiment concerns HeLa. Briefly: Cytotoxicity in human HeLa cells assessed as luciferase activity after 24 hrs by CellTiter-Glo luminescent cell viability assay. In kind it is functional, cell-based. The gist of the method:
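Viability of HeLa cells measured after 24 h of compound exposure by cellular ATP (firefly luciferase, CellTiter-Glo) over a dose-response range. IC50 derived from the curves, triplicate or more.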
(Cellular ATP, detected with luciferase, serves as a proxy for viable cell number.)

Experiment [1] in a line: Cytotoxicity in human NHBE cells assessed as luciferase activity after 40 hrs by CellTiter-Glo luminescent cell viability assay. In kind it is cell-based. In a few lines:
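NHBE cells (passage 2, 2×10⁴ cells/cm²) grown on collagen-coated Transwell inserts, submerged for 5–7 days, then at air-liquid interface for a further 28 days (35 days total). Exposed to compound over a dose range, then viability read after 40 h as cellular ATP by CellTiter-Glo firefly luciferase. Triplicate or more.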

Experiment [2] relates to Mycolicibacterium fortuitum. In words: Antibacterial activity against 0.5 uM compound pretreated Mycobacterium fortuitum infected in human HeLa cells assessed as inhibition of bacterial replication. It is filed as functional, organism-based. The gist of the method:
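HeLa cells seeded at 5×10^5/well in EMEM with 10% FBS overnight, 37 °C, 5% CO₂. Washed free of antibiotics, then infected with washed M. fortuitum in uptake buffer at MOI 5 for 24 h. After a warm DMEM wash, compound added at 0.5 μM in HeLa medium, with Triton X-100 (1%) and 0.1% DMSO controls. After 24 h more, cells lysed and plated for CFU on 7H11 agar. At least triplicate.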

The nature of experiment [3]: Antiviral activity against Parainfluenza virus 5 expressing renilla luciferase infected in HeLa cells assessed as inhibition viral replication by luciferase based reporter gene assay. In kind it is functional, cell-based. The gist of the method:
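HeLa cells infected with 1 MOI of recombinant PIV5 carrying renilla luciferase between the HN and L genes, then incubated with compound. Cells harvested 1 day post infection and assayed for renilla luciferase. Screened first as singletons at 1 μM, then at 0.5 μM. IC50 taken from dose-response curves, at least triplicate.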
A general note: In a reporter assay the amount or activity of a reporter protein is the signal.

Experiment [4] is described as follows: Inhibition of AKT -mediated FOXO1a nuclear export in human 786-O cells. In kind it is cell-based.
A short description of experiment [5]: Antiproliferative activity against human 786-O cells. It is filed as functional, cell-based. The settings on record: 786-0.
The mark [6] stands for this setting: Homo sapiens, HeLa, 24 h, read-out: IC50.
Where [7] appears, read: Homo sapiens, NHBE, 40 h, read-out: IC50.
The mark [8] stands for this setting: Mammalian orthorubulavirus 5, HeLa, read-out: IC50.

Usually IC50 stands for the concentration that inhibits the measured activity by half. Take `CCCCCCCCCCCC[n+]1c(/C=C/N(C)c2ccccc2)n(-c2ccccc2)c2ccc(-c3nc4ccccc4s3)cc21.[I-]`: the IC50 with HeLa (setting [6]) was 440 nM; in the experiment on HeLa (hela), “Dose-dependent effect”; in experiment [1] (setting [7]), above 5000 nM; in experiment [1] (nhbe), “Dose-dependent effect”; in experiment [3] (setting [8]), 250 nM; in experiment [3] (hela) it was “Dose-dependent effect”. Besides, the outcome in experiment [2] was inactive.
Regarding `CC[n+]1c(/C=C/N(C)c2ccccc2)n(-c2ccccc2)c2ccc(-c3nc4ccccc4s3)cc21`, the IC50 in the experiment on HeLa (setting [6]) was 670 nM; in the experiment on HeLa (hela) it was “Dose-dependent effect”; in experiment [1] (setting [7]), 3180 nM; in experiment [1] (nhbe), “Dose-dependent effect”; in experiment [3] (setting [8]) it was 520 nM; in experiment [3] (hela) it was “Dose-dependent effect”. For the same molecule, the figures for the IC50 in experiment [4] and in experiment [5] were 625 nM and below 1250 nM, respectively. Moreover, the outcome in experiment [2] was inactive.
With `CN(/C=C/c1n(-c2ccccc2)c2ccc(-c3nc4ccccc4s3)cc2[n+]1CCc1ccccc1)c1ccccc1.[I-]`, the IC50 was 620 nM with HeLa (setting [6]); “Dose-dependent effect” in the experiment with HeLa (hela); 5000 nM in experiment [1] (setting [7]); “Dose-dependent effect” in experiment [1] (nhbe); 590 nM in experiment [3] (setting [8]); “Dose-dependent effect” in experiment [3] (hela). Also, the outcome in experiment [2] was inactive.
On to `CCCCCC[n+]1c(/C=C/N(C)c2ccccc2)n(-c2ccccc2)c2ccc(-c3nc4ccccc4s3)cc21.[I-]`, for which the IC50 is 420 nM with HeLa (setting [6]); “Dose-dependent effect” with HeLa (hela); above 5000 nM in experiment [1] (setting [7]); “Dose-dependent effect” in experiment [1] (nhbe); 410 nM in experiment [3] (setting [8]); “Dose-dependent effect” in experiment [3] (hela). The result in experiment [2] was inactive.
